Calls of active or inactive are those of the source. The rule behind the calls is not given here.
Key:
[1] = Inhibition of FAP
How it was run: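 Enzyme inhibition IC50 is reported as the mean of at least three experiments, with standard deviations of ±40%.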

Dipeptidyl peptidase 2 = Dipeptidyl peptidase 2 (Homo sapiens, UniProt Q9UHL4); assay: Inhibition of DPP2
Dipeptidyl peptidase 4 = Dipeptidyl peptidase 4 (Homo sapiens, UniProt P27487)
Rattus norvegicus [2] = assay: Inhibition of plasma DPP4 in Wistar rat at 3 mg/kg, po measured after 8 hrs; details: read-out: INH
Mus musculus = assay: Reduction in glucose excursion in C57BL/6 mouse at 3 mg/kg, po measured up to 120 mins by oral glucose tolerance test; assay type: functional, organism-based; design: dose 3 mg/kg
How it was run: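 C57BL/6j mice (n = 6) received the compound orally at 3 mpk, with water as the control, 30 min before a glucose load of 3 g/kg.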

Rattus norvegicus [3] = assay: Inhibition of plasma DPP4 in Wistar rat at 3 mg/kg, po measured 30 mins to 4 hrs; details: read-out: INH
[4] = Stability to the compound assessed as half life in phosphate buffer at pH 7.4; assay type: physicochemical
Dipeptidyl peptidase 8 = Dipeptidyl peptidase 8 (Homo sapiens, UniProt Q6V1X1); assay: Inhibition of DPP8
Chain of Dipeptidyl peptidase 8 (Q6V1X1 whole entry): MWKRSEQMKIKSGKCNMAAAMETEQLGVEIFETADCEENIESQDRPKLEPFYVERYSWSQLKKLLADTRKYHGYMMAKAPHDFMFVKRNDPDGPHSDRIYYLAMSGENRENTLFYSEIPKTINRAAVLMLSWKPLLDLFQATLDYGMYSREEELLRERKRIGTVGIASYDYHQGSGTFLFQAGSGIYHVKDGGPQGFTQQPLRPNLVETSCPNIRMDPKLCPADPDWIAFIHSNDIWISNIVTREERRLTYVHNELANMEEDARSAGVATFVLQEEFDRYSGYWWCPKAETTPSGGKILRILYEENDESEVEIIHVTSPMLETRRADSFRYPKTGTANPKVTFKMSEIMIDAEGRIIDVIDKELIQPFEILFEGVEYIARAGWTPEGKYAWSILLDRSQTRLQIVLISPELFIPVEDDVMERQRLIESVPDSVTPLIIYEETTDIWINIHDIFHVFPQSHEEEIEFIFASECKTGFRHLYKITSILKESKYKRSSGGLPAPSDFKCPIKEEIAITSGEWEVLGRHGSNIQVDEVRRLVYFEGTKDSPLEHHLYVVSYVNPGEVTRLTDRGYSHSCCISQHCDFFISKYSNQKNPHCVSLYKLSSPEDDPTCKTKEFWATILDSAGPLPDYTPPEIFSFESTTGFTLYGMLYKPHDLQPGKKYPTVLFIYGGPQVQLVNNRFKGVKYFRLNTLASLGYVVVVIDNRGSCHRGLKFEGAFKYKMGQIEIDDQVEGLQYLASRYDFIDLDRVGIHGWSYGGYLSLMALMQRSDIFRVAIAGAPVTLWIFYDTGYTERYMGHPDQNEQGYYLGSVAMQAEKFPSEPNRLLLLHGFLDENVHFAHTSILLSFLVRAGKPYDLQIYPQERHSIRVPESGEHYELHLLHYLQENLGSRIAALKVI

Chain of Dipeptidyl peptidase 4 (P27487 whole entry): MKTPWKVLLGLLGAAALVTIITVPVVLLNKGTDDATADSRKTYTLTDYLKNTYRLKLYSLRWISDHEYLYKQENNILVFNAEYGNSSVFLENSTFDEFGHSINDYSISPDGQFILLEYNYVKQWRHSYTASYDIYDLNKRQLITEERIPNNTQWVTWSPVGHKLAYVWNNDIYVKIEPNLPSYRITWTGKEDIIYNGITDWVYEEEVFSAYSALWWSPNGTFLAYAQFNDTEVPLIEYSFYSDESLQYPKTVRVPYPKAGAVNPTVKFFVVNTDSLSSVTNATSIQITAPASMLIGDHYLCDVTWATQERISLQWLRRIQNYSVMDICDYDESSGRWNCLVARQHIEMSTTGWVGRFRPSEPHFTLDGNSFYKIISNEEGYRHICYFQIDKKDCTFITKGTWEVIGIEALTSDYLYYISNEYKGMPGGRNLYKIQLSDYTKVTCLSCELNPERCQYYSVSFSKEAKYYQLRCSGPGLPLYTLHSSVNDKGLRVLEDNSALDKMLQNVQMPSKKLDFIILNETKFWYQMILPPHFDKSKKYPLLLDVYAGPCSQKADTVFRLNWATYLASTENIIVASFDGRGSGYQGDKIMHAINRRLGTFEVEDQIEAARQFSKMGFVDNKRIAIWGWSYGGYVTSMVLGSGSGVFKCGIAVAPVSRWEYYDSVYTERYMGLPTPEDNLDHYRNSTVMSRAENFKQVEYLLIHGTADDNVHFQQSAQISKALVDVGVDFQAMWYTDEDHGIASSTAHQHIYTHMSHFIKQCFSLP

Row | SMILES | IC50 [1] | IC50 (Dipeptidyl peptidase 2) | IC50 (Dipeptidyl peptidase 4) | also measured
1 | N#C[C@@H]1CCCN1C(=O)[C@@H](N)CCC(=O)N1CCN(C(=O)C(F)(F)F)CC1 | 19 µM | > 20 µM | 0.008 µM | –
2 | CC(C)(CC(=O)N1Cc2ccccc2C1)[C@H](N)C(=O)N1CCC[C@H]1C#N | > 20 µM | > 20 µM | 0.012 µM | –
3 | C[C@H](CC(=O)N1CCn2c(nnc2C(F)(F)F)C1)[C@H](N)C(=O)N1CCC[C@H]1C#N | 7.1 µM | > 20 µM | – | –
4 | COC[C@@H]1CCCN1C(=O)CC(C)(C)[C@H](N)C(=O)N1CCC[C@H]1C#N.O=C(O)C(F)(F)F | > 20 µM | > 20 µM | – | inhibition in vivo at 3 mg/kg (Rattus norvegicus [2]): > 60%; Activity (Mus musculus): Active; inhibition in vivo at 3 mg/kg (Rattus norvegicus [3]): > 80%; half-life [4]: > 168 h
5 | N#CC1CCCN1C(=O)[C@@H](N)CCC(=O)N1Cc2ccccc2C1 (single isomer, unassigned) | 1.2 µM | – | – | –
6 | N#C[C@@H]1CCCN1C(=O)[C@@H](N)CCC(=O)N1CCOCC1 | > 20 µM | > 20 µM | 0.017 µM | –
7 | N#C[C@@H]1CCCN1C(=O)[C@@H](N)CCC(=O)N1CCc2ccccc2C1 | 8.8 µM | – | – | –
8 | N[C@@H](CCC(=O)N1Cc2ccccc2C1)C(=O)N1CCSC1 | 12 µM | > 20 µM | 1.6 µM | IC50 (Dipeptidyl peptidase 8): > 20 µM
9 | CC[C@H](CC(=O)N1CCn2c(nnc2C(F)(F)F)C1)[C@H](N)C(=O)N1CCC[C@H]1C#N | > 20 µM | > 20 µM | 0.031 µM | –
10 | N#C[C@@H]1CCCN1C(=O)[C@@H](N)CCC(=O)N1CCn2cnnc2C1 | > 20 µM | > 20 µM | 0.007 µM | –
11 | N#C[C@@H]1CCCN1C(=O)[C@@H](N)CCC(=O)N1CCc2ccsc2C1 | 7.5 µM | – | – | –
12 | CCOC(=O)N1CCN(C(=O)CC[C@H](N)C(=O)N2CCC[C@H]2C#N)CC1 | 3.1 µM | > 20 µM | 0.031 µM | –
13 | N[C@@H](CC(=O)N1CCn2c(nnc2C(F)(F)F)C1)Cc1cc(F)c(F)cc1F [SITAGLIPTIN] | > 20 µM | – | – | –
14 | N#C[C@@H]1CCCN1C(=O)[C@@H](N)CCC(=O)N1Cc2ccccc2C1 | 1.2 µM | – | – | –
15 | N#C[C@@H]1CCCN1C(=O)[C@@H](N)CCC(=O)N1CCn2cc(C(F)(F)F)nc2C1 | 14 µM | – | – | –
16 | N#C[C@@H]1CCCN1C(=O)[C@@H](N)CCC(=O)N1CCSC1 | 8.3 µM | > 20 µM | 0.01 µM | –
17 | N#C[C@@H]1CCCN1C(=O)CNC12CC3CC(CC(O)(C3)C1)C2 [VILDAGLIPTIN] | > 20 µM | – | – | inhibition in vivo at 3 mg/kg (Rattus norvegicus [2]): > 60%; Activity (Mus musculus): Active; inhibition in vivo at 3 mg/kg (Rattus norvegicus [3]): > 80%
18 | CC(C)(CC(=O)N1CCn2nc(C(F)(F)F)nc2C1)[C@H](N)C(=O)N1CCC[C@H]1C#N | > 20 µM | > 20 µM | 0.031 µM | –
19 | N#C[C@@H]1CCCN1C(=O)[C@@H](N)CCC(=O)N1CCn2nc(C(F)(F)F)nc2C1 | > 20 µM | > 20 µM | 0.009 µM | –

Further lines, with some results ahead:

Row | IC50 [1] | IC50 (Dipeptidyl peptidase 2) | IC50 (Dipeptidyl peptidase 4) | SMILES | also measured
20 | 21 µM | > 20 µM | 0.022 µM | COC[C@H]1CCCN1C(=O)CC[C@H](N)C(=O)N1CCC[C@H]1C#N | –
21 | > 20 µM | > 20 µM | 0.025 µM | CC(C)(CC(=O)N1CCc2ccsc2C1)[C@H](N)C(=O)N1CCC[C@H]1C#N | –
22 | > 20 µM | > 20 µM | 0.011 µM | N#C[C@@H]1CCCN1C(=O)[C@@H](N)CCC(=O)NC1CCCC1 | –
23 | > 20 µM | > 20 µM | 0.015 µM | N#C[C@@H]1CCCN1C(=O)[C@@H](N)CCC(=O)N1CCCCC1 | –
24 | 2.3 µM | – | – | N#C[C@@H]1CCCN1C(=O)[C@@H](N)CCC(=O)N1CCc2nc(-c3ccc(F)cc3)sc2C1 | –
25 | 6.1 µM | – | – | COc1cc2c(cc1OC)C(C(C)C)N(C(=O)CC[C@H](N)C(=O)N1CCC[C@H]1C#N)CC2 (some centres undefined) | –
26 | > 20 µM | > 20 µM | 0.016 µM | CC(C)(CC(=O)N1CCc2ccccc2C1)[C@H](N)C(=O)N1CCC[C@H]1C#N | –
27 | – | – | 0.037 µM | N#C[C@@H]1CCCN1C(=O)[C@@H](N)CCC(=O)Nc1ccccc1 | –
28 | > 20 µM | > 20 µM | – | N#C[C@@H]1CCCN1C(=O)[C@@H](N)CC(=O)N1Cc2ccccc2C1 | –
29 | 0.47 µM | – | – | N#C[C@@H]1CCCN1C(=O)[C@@H](N)CCC(=O)N1CCN(c2ccncc2)CC1 | –
30 | > 20 µM | – | – | N#C[C@@H]1CCCN1C(=O)[C@@H](N)CCC(=O)N1CCn2c(nnc2C(F)(F)F)C1 | –
31 | 0.054 µM | – | – | N#C[C@@H]1CCCN1C(=O)[C@@H](N)CCCC(=O)N1Cc2ccccc2C1 | –
32 | > 20 µM | > 20 µM | 0.013 µM | C[C@@H]1CCCN1C(=O)CC(C)(C)[C@H](N)C(=O)N1CCC[C@H]1C#N | –
33 | > 20 µM | > 20 µM | 0.012 µM | CC(C)(CC(=O)N1CCn2c(nnc2C(F)(F)F)C1)[C@H](N)C(=O)N1CCC[C@H]1C#N | –
34 | 20 µM | > 20 µM | 0.007 µM | COC[C@@H]1CCCN1C(=O)CC[C@H](N)C(=O)N1CCC[C@H]1C#N | –
35 | 11 µM | > 20 µM | 0.007 µM | N#C[C@@H]1CCCN1C(=O)[C@@H](N)CCC(=O)N1CCCC1 | –
